In assay [1] the target is T1, Gastrin-releasing peptide receptor (Mus musculus, UniProt P21729). Nature of the assay: Ability of peptide to inhibit binding of 10 pM [125I]gastrin releasing peptide to S-3T3 cell membrane. Type of assay: cell-based. The gist of the method:
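Swiss 3T3 membranes (10 µg protein) incubated in triplicate with 10 pM [125I]GRP(1-27) in HEPES-KOH pH 6.8 (20 mM) with EGTA, MgCl2, BSA and protease inhibitors, 60 min at 37 °C with shaking. Terminated by filtration through PEI-pretreated GF/B filters, gamma counted. Nonspecific binding taken with 10 nM unlabeled GRP(1-27). IC50 for half-maximal inhibition of specific binding by Hill plot analysis.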

For assay [2], the target named is T1, Gastrin-releasing peptide receptor. Nature of the assay: The ability of the peptide to inhibit the binding of 50 pM [125I]gastrin releasing peptide to intact S-3T3 cells. Format: cell-based. The gist of the method: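 Serially diluted peptides overlaid in triplicate on quiescent Swiss 3T3 monolayers (about 10^5 cells) with 50 pM [125I]GRP in maintenance medium, 30 min at 37 °C. Monolayers washed three times with chilled medium, solubilized, radioactivity counted. IC50 values reported.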

For assay [3], the target named is Gastrin-releasing peptide receptor (Mus musculus) (UniProt P21729). Nature of the assay: Inhibition of 6 nM bombesin induced [3H]thymidine incorporation measured in swiss 3T3 cells using a mitogenicity assay. Type of assay: functional, cell-based. A digest of the protocol:
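Density-arrested quiescent Swiss 3T3 monolayers treated in triplicate with test peptide (generally log dilutions) plus 6 nM bombesin for 18 h, then pulsed 2 h with 0.5 µCi [3H]thymidine per well. Cells washed with cold PBS, fixed in methanol/acetic acid, solubilized, scintillation counted. IC50 ± SEM over replicate trials; na means no activity at 10^-4 M.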

pIC50: −log10 of the molar value. Where a SMILES comes first, the peptide text is derived from it. [ ]: non-standard residue; d: D form. The star is where a group is joined. ProΨ(CH2NH)PheNH2 = NC(=O)[C@H](Cc1ccccc1)NC[C@@H]1CCCN1*; dProψ(CH2NH)PheNH2 = NC(=O)[C@H](Cc1ccccc1)NC[C@H]1CCCN1*; X3 = NC(=O)[C@H](Cc1ccc(O)cc1)NC[C@H]1CCCN1*; Desaminotyrosyl = O=C(CCc1ccc(O)cc1)*; Hydrocinnamoyl = O=C(CCc1ccccc1)*; X9 = O=C(CCN1c2ccccc2Sc2ccccc21)*; X2 = O=C(Cc1ccccc1C(F)(F)F)*; Sar = CNCC(=O)O

T1 sequence (P21729 whole entry): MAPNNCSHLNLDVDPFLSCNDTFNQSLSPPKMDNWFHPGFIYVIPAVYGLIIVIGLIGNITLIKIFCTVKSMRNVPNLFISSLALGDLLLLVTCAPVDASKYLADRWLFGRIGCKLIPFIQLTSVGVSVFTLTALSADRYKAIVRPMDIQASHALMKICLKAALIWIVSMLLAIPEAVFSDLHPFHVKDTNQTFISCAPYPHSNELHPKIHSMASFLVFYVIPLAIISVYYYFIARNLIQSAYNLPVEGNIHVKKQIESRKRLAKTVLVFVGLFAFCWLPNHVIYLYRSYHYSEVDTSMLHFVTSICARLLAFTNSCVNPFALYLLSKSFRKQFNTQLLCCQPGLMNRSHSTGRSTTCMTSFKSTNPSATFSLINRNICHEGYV
Gastrin-releasing peptide receptor (Mus musculus), sequence (P21729 whole entry): as above

For the compound `CC(C)[C@H](NC(=O)[C@H](C)NC(=O)[C@H](Cc1c[nH]c2ccccc12)NC(=O)[C@H](Cc1cnc[nH]1)NC(=O)C[C@H](C)c1ccccc1)C(=O)N[C@H](C)C(=O)N[C@@H](Cc1cnc[nH]1)C(=O)N1CCC[C@@H]1CN[C@@H](Cc1ccccc1)C(N)=O`, the figures for the negative logarithm of the IC50 (pIC50) in assay [1] and in assay [2] were 9.68 and 8.00, respectively. Turning to `CC(C)[C@H](NC(=O)[C@H](C)NC(=O)[C@H](Cc1c[nH]c2ccccc12)NC(=O)[C@H](Cc1cnc[nH]1)NC(=O)C[C@@H](C)c1ccccc1)C(=O)N[C@H](C)C(=O)N[C@@H](Cc1cnc[nH]1)C(=O)N1CCC[C@@H]1CN[C@@H](Cc1ccccc1)C(N)=O`, in assay [1], the pIC50 is 9.31. In assay [3], `CC(C)[C@H](NC(=O)[C@H](C)NC(=O)[C@H](Cc1c[nH]c2ccccc12)NC(=O)[C@H](Cc1c[nH]cn1)NC(=O)[C@@H](N)Cc1ccc2ccccc2c1)C(=O)N[C@H](C)C(=O)N[C@@H](Cc1c[nH]cn1)C(=O)N1CCC[C@@H]1CN[C@@H](Cc1ccccc1)C(N)=O` yielded an Activity of 45 nM. In assay [1], this compound had a pIC50 of 8.11. As for `CC(C)[C@H](NC(=O)[C@H](C)NC(=O)[C@H](Cc1c[nH]c2ccccc12)NC(=O)[C@H](Cc1cnc[nH]1)NC(=O)CCc1cccc(C(F)(F)F)c1)C(=O)N[C@H](C)C(=O)N[C@@H](Cc1cnc[nH]1)C(=O)N1CCC[C@@H]1CN[C@@H](Cc1ccccc1)C(N)=O`, the negative logarithm of the IC50 (pIC50) in assay [1] was 9.80; in assay [2], 8.00. For `CC(C)[C@H](NC(=O)[C@H](C)NC(=O)[C@H](Cc1c[nH]c2ccccc12)NC(=O)[C@H](Cc1cnc[nH]1)NC(=O)CCc1ccccc1)C(=O)N[C@H](C)C(=O)N[C@@H](Cc1cnc[nH]1)C(=O)N1CCC[C@@H]1CN[C@H](Cc1ccc2ccccc2c1)C(N)=O`, in that order: 8.70 and 8.30. For `CC(C)[C@H](NC(=O)[C@H](C)NC(=O)[C@H](Cc1c[nH]c2ccccc12)NC(=O)[C@H](Cc1cnc[nH]1)NC(=O)C1CCc2ccccc2C1)C(=O)N[C@H](C)C(=O)N[C@@H](Cc1cnc[nH]1)C(=O)N1CCC[C@@H]1CN[C@@H](Cc1ccccc1)C(N)=O` (some centres not stated), in that order: 10.10 and 9.52. Compound `CC(C)[C@H](NC(=O)[C@H](C)NC(=O)[C@H](Cc1c[nH]c2ccccc12)NC(=O)[C@H](Cc1cnc[nH]1)NC(=O)Cc1cccc(C(F)(F)F)c1)C(=O)N[C@H](C)C(=O)N[C@@H](Cc1cnc[nH]1)C(=O)N1CCC[C@@H]1CN[C@@H](Cc1ccccc1)C(N)=O` showed a pIC50 in assay [1] of 8.08. On the same count and under the same terms, as for `CC(C)[C@H](NC(=O)[C@H](C)NC(=O)[C@H](Cc1c[nH]c2ccccc12)NC(=O)[C@H](Cc1cnc[nH]1)NC(=O)c1cc2ccccc2cn1)C(=O)N[C@H](C)C(=O)N[C@@H](Cc1cnc[nH]1)C(=O)N1CCC[C@@H]1CN[C@@H](Cc1ccccc1)C(N)=O`, the figure is 9.24; as for `CC(C)[C@H](NC(=O)[C@H](C)NC(=O)[C@H](Cc1c[nH]c2ccccc12)NC(=O)[C@H](Cc1cnc[nH]1)NC(=O)Cc1ccc(C(F)(F)F)cc1)C(=O)N[C@H](C)C(=O)N[C@@H](Cc1cnc[nH]1)C(=O)N1CCC[C@@H]1CN[C@@H](Cc1ccccc1)C(N)=O`, 8.43. `CC(C)[C@H](NC(=O)[C@H](C)NC(=O)[C@H](Cc1c[nH]c2ccccc12)NC(=O)[C@H](Cc1c[nH]cn1)NC(=O)C1CCc2ccccc2C1)C(=O)N[C@H](C)C(=O)N[C@@H](Cc1c[nH]cn1)C(=O)N1CCC[C@@H]1CN[C@@H](Cc1ccccc1)C(N)=O` (some centres not stated) yielded an Activity in assay [3] of 4 nM. Still for that read-out and setting: the value for `CC(C)[C@H](NC(=O)[C@H](C)NC(=O)[C@H](Cc1c[nH]c2ccccc12)NC(=O)[C@H](Cc1c[nH]cn1)NC(=O)CCc1cccc(C(F)(F)F)c1)C(=O)N[C@H](C)C(=O)N[C@@H](Cc1c[nH]cn1)C(=O)N1CCC[C@@H]1CN[C@@H](Cc1ccccc1)C(N)=O` was 0.35 nM; that for `CC(C)[C@H](NC(=O)[C@H](C)NC(=O)[C@H](Cc1c[nH]c2ccccc12)NC(=O)[C@H](Cc1c[nH]cn1)NC(=O)CCc1ccccc1)C(=O)N[C@H](C)C(=O)N[C@@H](Cc1c[nH]cn1)C(=O)N1CCC[C@@H]1CN[C@@H](Cc1ccc2ccccc2c1)C(N)=O` was 40 nM; that for `CC(C)[C@H](NC(=O)[C@H](C)NC(=O)[C@H](Cc1c[nH]c2ccccc12)NC(=O)[C@H](Cc1c[nH]cn1)NC(=O)C[C@@H](C)c1ccccc1)C(=O)N[C@H](C)C(=O)N[C@@H](Cc1c[nH]cn1)C(=O)N1CCC[C@@H]1CN[C@@H](Cc1ccccc1)C(N)=O` was 17 nM. Same read-out and setting: as for `CC(C)[C@H](NC(=O)[C@H](C)NC(=O)[C@H](Cc1c[nH]c2ccccc12)NC(=O)[C@H](Cc1c[nH]cn1)NC(=O)C[C@H](C)c1ccccc1)C(=O)N[C@H](C)C(=O)N[C@@H](Cc1c[nH]cn1)C(=O)N1CCC[C@@H]1CN[C@@H](Cc1ccccc1)C(N)=O`, the figure is 0.16 nM; as for `CC(C)[C@H](NC(=O)[C@H](C)NC(=O)[C@H](Cc1c[nH]c2ccccc12)NC(=O)[C@H](Cc1c[nH]cn1)NC(=O)Cc1ccc(C(F)(F)F)cc1)C(=O)N[C@H](C)C(=O)N[C@@H](Cc1c[nH]cn1)C(=O)N1CCC[C@@H]1CN[C@@H](Cc1ccccc1)C(N)=O`, 200 nM; as for `CC(C)[C@H](NC(=O)[C@H](C)NC(=O)[C@H](Cc1c[nH]c2ccccc12)NC(=O)[C@H](Cc1c[nH]cn1)NC(=O)Cc1cccc(C(F)(F)F)c1)C(=O)N[C@H](C)C(=O)N[C@@H](Cc1c[nH]cn1)C(=O)N1CCC[C@@H]1CN[C@@H](Cc1ccccc1)C(N)=O`, 260 nM. On the same count and under the same terms, as for `CC(C)[C@H](NC(=O)[C@H](C)NC(=O)[C@H](Cc1c[nH]c2ccccc12)NC(=O)[C@H](Cc1c[nH]cn1)NC(=O)c1cc2ccccc2cn1)C(=O)N[C@H](C)C(=O)N[C@@H](Cc1c[nH]cn1)C(=O)N1CCC[C@@H]1CN[C@@H](Cc1ccccc1)C(N)=O`, the figure is 4 nM; as for `CC(C)[C@H](NC(=O)[C@H](C)NC(=O)[C@H](Cc1c[nH]c2ccccc12)NC(=O)[C@H](Cc1c[nH]cn1)NC(=O)c1cccc2ccccc12)C(=O)N[C@H](C)C(=O)N[C@@H](Cc1c[nH]cn1)C(=O)N1CCC[C@@H]1CN[C@@H](Cc1ccccc1)C(N)=O`, 0.3 nM.

`CCCCC(NC[C@H]1CCCN1C(=O)[C@H](Cc1cccs1)NC(=O)[C@@H](C)NC(=O)[C@@H](NC(=O)[C@H](C)NC(=O)[C@H](Cc1c[nH]c2ccccc12)NC(=O)[C@H](Cc1c[nH]cn1)NC(=O)CCc1ccccc1)C(C)C)C(N)=O` (some centres not stated) returned an Activity in assay [3] of 300 nM. Still for that read-out and setting: the value for `CC(C)[C@H](NC(=O)[C@H](C)NC(=O)[C@H](Cc1c[nH]c2ccccc12)NC(=O)[C@H](Cc1c[nH]cn1)NC(=O)CCc1ccc(O)cc1)C(=O)N[C@H](C)C(=O)N[C@@H](Cc1c[nH]cn1)C(=O)N1CCC[C@@H]1CN[C@@H](Cc1ccccc1)C(N)=O` (Desaminotyrosyl-HWAV[dA]H-{dProψ(CH2NH)PheNH2}) was 0.16 nM; that for `CC(C)[C@H](NC(=O)[C@H](C)NC(=O)[C@H](Cc1c[nH]c2ccccc12)NC(=O)[C@H](Cc1c[nH]cn1)NC(=O)CCc1ccccc1)C(=O)N(C)CC(=O)N[C@@H](Cc1c[nH]cn1)C(=O)N1CCC[C@H]1CN[C@@H](Cc1ccccc1)C(N)=O` (Hydrocinnamoyl-HWAV[Sar]H-{ProΨ(CH2NH)PheNH2}) was 0.43 nM. In assay [3], `CC(C)[C@H](NC(=O)[C@H](C)NC(=O)[C@H](Cc1c[nH]c2ccccc12)NC(=O)[C@H](Cc1c[nH]cn1)NC(=O)CCc1ccccc1)C(=O)N[C@H](C)C(=O)N[C@@H](Cc1c[nH]cn1)C(=O)N1CCC[C@@H]1CN[C@@H](Cc1ccc(O)cc1)C(N)=O` (Hydrocinnamoyl-HWAV[dA]H-X3) displayed an Activity of 10 nM. The pIC50 in assay [1] was 9.48. For `CC(C)[C@H](NC(=O)[C@H](C)NC(=O)[C@H](Cc1c[nH]c2ccccc12)NC(=O)[C@H](Cc1c[nH]cn1)NC(=O)Cc1ccccc1C(F)(F)F)C(=O)N[C@H](C)C(=O)N[C@@H](Cc1c[nH]cn1)C(=O)N1CCC[C@@H]1CN[C@@H](Cc1ccccc1)C(N)=O` (X2-HWAV[dA]H-{dProψ(CH2NH)PheNH2}), in that order: 330 nM and 7.92. Turning to `CC(C)[C@H](NC(=O)[C@H](C)NC(=O)[C@H](Cc1c[nH]c2ccccc12)NC(=O)[C@H](Cc1c[nH]cn1)NC(=O)CCN1c2ccccc2Sc2ccccc21)C(=O)N[C@H](C)C(=O)N[C@@H](Cc1c[nH]cn1)C(=O)N1CCC[C@@H]1CN[C@@H](Cc1ccccc1)C(N)=O` (X9-HWAV[dA]H-{dProψ(CH2NH)PheNH2}), in assay [3], the Activity is 29 nM. This compound gave a negative-log IC50 (pIC50) in assay [1] of 8.72. For `CC(NC(=O)[C@H](Cc1csc2ccccc12)NC(=O)[C@H](Cc1c[nH]cn1)NC(=O)CCc1ccccc1)C(=O)N[C@H](C(=O)NC(C)C(=O)N[C@@H](Cc1c[nH]cn1)C(=O)N1CCC[C@@H]1CN[C@@H](Cc1ccccc1)C(N)=O)C(C)C` (stereo in doubt) the same measures were 430 nM and 9.12. Take `CC(C)[C@H](NC(=O)[C@H](C)NC(=O)[C@H](Cc1c[nH]c2ccccc12)NC(=O)[C@H](Cc1c[nH]cn1)NC(=O)CCc1ccccc1)C(=O)N[C@H](C)C(=O)N[C@@H](Cc1c[nH]cn1)C(=O)N1CCC[C@@H]1CNC(Cc1ccccc1)C(N)=O` (stereo in doubt): the pIC50 in assay [1] is 10.42. The compound `CC(NC(=O)[C@@H](NC[C@H](C)NC(=O)[C@H](Cc1c[nH]c2ccccc12)NC(=O)[C@H](Cc1c[nH]cn1)NC(=O)CCc1ccccc1)C(C)C)C(=O)N[C@@H](Cc1c[nH]cn1)C(=O)N1CCC[C@H]1CN[C@@H](Cc1ccccc1)C(N)=O` (stereo in doubt) registered an Activity in assay [3] of 47 nM. This compound gave a negative-log IC50 (pIC50) in assay [1] of less than 8.00.

(Values after ChEMBL document CHEMBL1127325, “Potent gastrin-releasing peptide (GRP) antagonists derived from GRP (19-27) with a C-terminal DPro psi [CH2NH]Phe-NH2 and N-terminal aromatic residues” (J Med Chem, 1994).)
